Results reported in ChEMBL document CHEMBL1777800, “Novel diarylheptanoids as inhibitors of TNF-α production” (Bioorg Med Chem Lett, 2011).
The source made the active and inactive calls. No cut-off for these calls is given here.

Columns and labels:
[1] = tested on: Blood; assay: Antiinflammatory activity in human whole blood assessed as inhibition of LPS-induced TNFalpha production at 10 uM treated for 30 mins followed by 5 hrs LPS challenge by ELISA-based WBCCS assay; type: functional
How it was run: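 Human whole blood cells exposed to compound 30 min, then LPS-stimulated; supernatants collected after 5 h and TNF-α determined by ELISA; expressed as percent inhibition.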

[2] = tested on: PBMC; assay: Antiinflammatory activity in human PBMC assessed as inhibition of LPS-induced TNFalpha production treated for 30 mins followed by 5 hrs LPS challenge by ELISA assay; type: functional, cell-based
How it was run: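 Human PBMC pre-treated with compound (0.03–100 µM) for 30 min, then LPS-stimulated 5 h; TNF-α measured. Controls: DMSO vehicle with LPS, unstimulated cells, rolipram standard. Mean ± S.E.M. of three experiments; IC50 from concentration–response.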

[3] = tested on: PBMC; assay: Cytotoxicity against human PBMC by MTS assay; type: cell-based
How it was run: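 Viability of human PBMC determined by MTS across the concentrations tested in the LPS-stimulated TNF-α assay.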

[4] = tested on: Mus musculus; assay: Antiinflammatory activity in BALB/c mouse assessed as inhibition of LPS-induced TNFalpha production in plasma at 100 mg/kg, po by ELISA; type: functional
How it was run: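 BALB/c mice dosed orally, vehicle 0.5% carboxymethylcellulose, rolipram as standard; LPS given 1 h later. Blood drawn 1.5 h after LPS; plasma TNF-α quantified by ELISA.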

SMILES	inhibition at 10 µM [1] [%]	also measured
COc1ccc(CCC(=O)/C=C/CCc2cccnc2)c(OC)c1	56	inhibition [2]: Dose-dependent effect; IC50 ([2]; read-out: IC50): 2 µM; IC50 [3]: 38 µM; inhibition in vivo at 100 mg/kg [4]: 79%
COc1cccc(CCC(=O)/C=C/CCc2cccnc2)c1OC	33	–
COc1cccc(CCC(=O)CC(O)CCc2cccnc2)c1OC (stereo not drawn)	10	–
N#Cc1ccc(CCC(=O)/C=C/CCc2cccnc2)cc1	9	–
COc1cc(/C=C/C(=O)CC(=O)/C=C/c2ccc(O)c(OC)c2)ccc1O [CURCUMIN]	–	IC50 [2]: 2.71 µM; inhibition [4]: inactive
O=C(CC(O)CCc1cccnc1)/C(=C\CCc1cccnc1)Cc1ccc(Cl)cc1 (stereo not drawn)	32	–
O=C(CCc1ccc(Cl)cc1)CC(O)CCc1cccnc1 (stereo not drawn)	16	–
COc1ccc(CCC(=O)CC(O)CCc2cccnc2)c(OC)c1 (stereo not drawn)	22	–
O=C(CCc1ccc(F)cc1)CC(O)CCc1cccnc1 (stereo not drawn)	34	–
COc1ccc(COc2ccc(CCC(=O)/C=C/CCc3cccnc3)cc2OC)cc1	40	IC50 ([2]; read-out: IC50): 24.1 µM; IC50 [3]: > 100 µM; inhibition in vivo at 100 mg/kg [4]: 75%
O=C(CCc1ccc2c(c1)OCO2)CC(O)CCc1cccnc1 (stereo not drawn)	41	–
N#Cc1ccc(CCC(=O)CC(O)CCc2cccnc2)cc1 (stereo not drawn)	35	–
Cc1cccc(CCC(=O)CC(O)CCc2cccnc2)c1 (stereo not drawn)	11	–
COc1ccc(CCC(=O)CC(O)CCc2cccnc2)cc1OC (stereo not drawn)	18	–
COc1ccc(COc2cc(CCC(=O)/C=C/CCc3cccnc3)ccc2OC)cc1	19	–
O=C(CCc1ccccc1)CC(O)CCc1cccnc1 (stereo not drawn)	3	–
COc1ccc(OC)c(CCC(=O)CC(O)CCc2cccnc2)c1 (stereo not drawn)	0	–
COc1ccc(CCC(=O)/C=C/CCc2cccnc2)cc1OC	56	inhibition [2]: Dose-dependent effect; IC50 ([2]; read-out: IC50): 2.5 µM; IC50 [3]: 80 µM; inhibition in vivo at 100 mg/kg [4]: 50%
CN(C)c1ccc(CCC(=O)/C=C/CCc2cccnc2)cc1	32	–
CN(C)c1ccc(CCC(=O)CC(O)CCc2cccnc2)cc1 (stereo not drawn)	0	–
COc1ccc(COc2cc(CCC(=O)CC(O)CCc3cccnc3)ccc2OC)cc1 (stereo not drawn)	44	IC50 ([2]; read-out: IC50): 5.7 µM; IC50 [3]: > 100 µM; inhibition in vivo at 100 mg/kg [4]: 71%
Cc1cccc(CCC(=O)/C=C/CCc2cccnc2)c1	25	–
O=C(/C=C/CCc1cccnc1)CCc1ccc(F)cc1	35	–
O=C(/C=C/CCc1cccnc1)CCc1ccccc1	0	–
COc1cc(CCC(=O)CC(O)CCc2cccnc2)cc(OC)c1OC (stereo not drawn)	12	–
COc1cc(CCC(=O)/C=C/CCc2cccnc2)cc(OC)c1OC	23	–
COc1ccc(COc2ccc(CCC(=O)CC(O)CCc3cccnc3)cc2OC)cc1 (stereo not drawn)	2	–
COc1ccc(OC)c(CCC(=O)/C=C/CCc2cccnc2)c1	0	–
